Most compounds without a hit are left out; they make up all but 2.5% or so of the library.
TRPC4 act – activators of mouse TRPC4 channel; Q9QUQ5; HEK293 TRPC4beta/mu-opioid, Fluo4 calcium fluorescence; active compounds read high; B-score at 10 µM; 310,000 tested, 0.49% active; AID 2237;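 active = B-score above 5 SD of library B-scores, and initial fluorescence ratio not above library mean plus 5 SD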;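 note: positive B-score marks a calcium rise read as TRPC4 activation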
Target sequence (Q9QUQ5 whole entry, looked up): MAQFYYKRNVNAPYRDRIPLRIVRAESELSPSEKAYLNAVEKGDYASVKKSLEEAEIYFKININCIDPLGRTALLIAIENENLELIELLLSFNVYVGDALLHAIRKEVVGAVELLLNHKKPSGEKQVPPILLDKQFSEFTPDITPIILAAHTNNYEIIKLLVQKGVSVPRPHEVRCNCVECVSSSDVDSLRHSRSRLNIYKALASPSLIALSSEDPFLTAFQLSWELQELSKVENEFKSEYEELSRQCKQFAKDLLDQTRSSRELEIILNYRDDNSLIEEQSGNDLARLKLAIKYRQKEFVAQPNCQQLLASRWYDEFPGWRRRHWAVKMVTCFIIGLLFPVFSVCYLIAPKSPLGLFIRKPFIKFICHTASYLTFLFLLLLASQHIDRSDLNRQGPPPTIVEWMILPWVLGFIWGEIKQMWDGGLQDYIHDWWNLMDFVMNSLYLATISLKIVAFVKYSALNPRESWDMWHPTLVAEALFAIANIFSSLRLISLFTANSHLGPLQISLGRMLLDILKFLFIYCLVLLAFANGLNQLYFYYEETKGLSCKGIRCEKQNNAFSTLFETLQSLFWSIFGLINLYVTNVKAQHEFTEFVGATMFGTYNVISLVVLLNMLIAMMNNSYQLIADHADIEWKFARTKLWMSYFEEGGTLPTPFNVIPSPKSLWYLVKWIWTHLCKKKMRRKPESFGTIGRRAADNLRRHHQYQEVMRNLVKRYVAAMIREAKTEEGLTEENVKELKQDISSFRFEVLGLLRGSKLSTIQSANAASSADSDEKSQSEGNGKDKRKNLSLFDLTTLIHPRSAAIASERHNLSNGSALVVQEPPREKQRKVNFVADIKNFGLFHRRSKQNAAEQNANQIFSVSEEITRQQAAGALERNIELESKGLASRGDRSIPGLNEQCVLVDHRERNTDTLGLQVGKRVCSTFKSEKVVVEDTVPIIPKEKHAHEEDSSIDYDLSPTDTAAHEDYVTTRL
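Material: TRPC4beta and mu-opioid receptor HEK293 stable cells | Incubation: 45 min room-temperature Fluo4 loading, 110 s read | Detection: Kinetic Fluo4 calcium fluorescence | Measure: Integrated baseline-normalised fluorescence ratio, converted to per-well B score | Benchmarks: Low control buffer alone, high control maximal DAMGO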
TRPC6 inhibitor – mouse TRPC6 channel inhibition. B-score at 10 µM. AID 2553. 310,000 tested, 1.1% active. HEK293-TRPC6, membrane potential dye, ACh-evoked depolarization; active compounds read low;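 active = B-score under library mean minus 3 SD, initial fluorescence not abnormally high, positive integrated signal ratio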;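 note: B-score derived from integrated fluorescence ratio over the kinetic read; more negative B-score means stronger inhibition of depolarization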
Platelet DG rel – platelet dense granule release activity; human platelet-rich plasma, SFLLRN dense granule ATP release, luminescence; 300,000 tested, 0.22% active; inhibition, %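 (compounds screened at 7.5 µM in platelet-rich plasma)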;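 active = mean replicate score, as percent of positive control, at or above 50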
TRPC6 act – activates the mouse TRPC6 cation channel; Q61143; HEK293-TRPC6 membrane potential dye fluorescence; active compounds read high; 310,000 tested, 0.13% active; B-score at 10 µM;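 active = B-score of the integrated fluorescence ratio above library mean plus 3 SD, and starting fluorescence ratio within library mean plus 5 SD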;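 note: higher score means more depolarization so channel activation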
TRPC4 PAM – TRPC4 (mouse) allosteric potentiation; Q9QUQ5; HEK293 TRPC4beta/mu-opioid, DAMGO EC20, Fluo-4 Ca2+ flux; active compounds read high; B-score at 10 µM; 310,000 tested, 0.42% active;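 active = B-score of calcium response area above 5 SD of library B-scores, with initial fluorescence ratio within 5 SD of library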;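 note: B-score of integrated fluorescence ratio over time as area under calcium response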
TRPC4 block – inhibitors of mouse TRPC4 channel. Q9QUQ5. HEK293 TRPC4beta/mu-opioid, DAMGO-evoked Fluo4 calcium flux; active compounds read low. B-score at 10 µM. 300,000 tested, 0.39% active. AID 2247;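 active = B-score over 3 SD under the library average, no early fluorescence shift, positive overall ratio signal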
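material = TRPC4beta/mu-opioid receptor HEK293 cell line | probe or stimulus = sequential submaximal and maximal DAMGO stimulation | compound dosing = one concentration per compound | measured by = Fluo4 Ca2+ flux fluorescence | evaluation = integrated fluorescence ratio relative to baseline, converted to per-well B score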
An asterisk follows results filed as active.

Results for Cc1cccc(OCC(=O)Nc2cc(S(=O)(=O)N3CCOCC3)ccc2N2CCCC2)c1C ?
TRPC4 act: inactive; TRPC6 inhibitor: inactive; Platelet DG rel: -3; TRPC6 act: inactive; TRPC4 PAM: inactive; TRPC4 block: inactive

How did COc1ccc(S(=O)(=O)N2CCN(c3cc(-c4ccccc4)nc4ncnn34)CC2)cc1 do in these assays?
TRPC4 act: inactive; TRPC6 inhibitor: inactive; Platelet DG rel: -3; TRPC6 act: inactive; TRPC4 PAM: inactive; TRPC4 block: inactive

How did Cc1ccc(N=C2C(=O)Nc3ccccc32)cc1 do in these assays?
TRPC4 act: inactive; TRPC6 inhibitor: inactive; Platelet DG rel: 2; TRPC6 act: inactive; TRPC4 PAM: inactive; TRPC4 block: inactive

What do the screens show for `CC1CC(=O)NN=C1c1ccc(N)c([N+](=O)[O-])c1` (configuration not stated)?
TRPC4 act: inactive; TRPC6 inhibitor: inactive; Platelet DG rel: 61*; TRPC6 act: inactive; TRPC4 PAM: inactive; TRPC4 block: inactive

Results for CC1CC(C)CN(CCCOc2ccccc2[N+](=O)[O-])C1 (configuration not stated) ?
TRPC4 act: 48*; TRPC6 inhibitor: inactive; Platelet DG rel: 6; TRPC6 act: inactive; TRPC4 PAM: inactive; TRPC4 block: inactive

What do the screens show for `COc1ccc(C2=CSC3=NCCN23)cc1F`?
Platelet DG rel: -4

How did COc1ccccc1C(=O)OC1CCCN(C)C1 (configuration not stated) do in these assays?
TRPC4 act: inactive; TRPC6 inhibitor: inactive; Platelet DG rel: 0; TRPC6 act: inactive; TRPC4 PAM: 10*; TRPC4 block: inactive

Results for Cc1ccc(-n2cc(CNCCCn3cccn3)c(-c3cccc(C)c3)n2)cc1 ?
TRPC4 act: 43*; TRPC6 inhibitor: inactive; Platelet DG rel: -4; TRPC6 act: inactive; TRPC4 PAM: inactive; TRPC4 block: inactive

How did CCc1nnc(NC(=O)CN2CCN(Cc3ccc(C)cc3)CC2)s1 do in these assays?
TRPC4 act: inactive; TRPC6 inhibitor: inactive; Platelet DG rel: 3; TRPC6 act: inactive; TRPC4 PAM: inactive; TRPC4 block: inactive

Results for Cc1ccc2[nH]c(C(=O)NCCN3CCCC3)cc2c1 ?
TRPC4 act: 56*; TRPC6 inhibitor: inactive; Platelet DG rel: 9; TRPC6 act: inactive; TRPC4 PAM: inactive; TRPC4 block: inactive

Results for Cc1cc(=O)oc2c3c4c(cc12)OCCN4CCC3 ?
TRPC4 act: inactive; TRPC6 inhibitor: inactive; Platelet DG rel: 1; TRPC6 act: inactive; TRPC4 PAM: inactive; TRPC4 block: inactive

How did O=C(/C=C/Nc1ccccc1F)c1ccc(Br)cc1 do in these assays?
TRPC4 act: inactive; TRPC6 inhibitor: inactive; Platelet DG rel: 2; TRPC6 act: inactive; TRPC4 PAM: inactive; TRPC4 block: inactive

How did CCN1CCCC(OC(=O)c2cc(-c3ccc(C)cc3)nc3ccccc23)C1 (configuration not stated) do in these assays?
TRPC4 act: inactive; TRPC6 inhibitor: inactive; Platelet DG rel: 2; TRPC6 act: inactive; TRPC4 PAM: 14*; TRPC4 block: inactive

What do the screens show for `CCn1c2ccccc2c2cc(NC(=O)COC(=O)c3ccc(NC(=O)CC#N)cc3)ccc21`?
TRPC4 act: inactive; TRPC6 inhibitor: inactive; Platelet DG rel: 3; TRPC6 act: inactive; TRPC4 PAM: inactive; TRPC4 block: inactive

Results for Cc1ccc(Cl)cc1NC(=O)N[C@@H](CC(C)C)C(=O)O ?
TRPC4 act: inactive; TRPC6 inhibitor: inactive; Platelet DG rel: 6; TRPC6 act: inactive; TRPC4 PAM: inactive; TRPC4 block: inactive

Results for CN(C)c1nc(N/N=C/c2c[nH]c3ccccc23)nc(N2CCOCC2)n1 ?
TRPC4 act: inactive; TRPC6 inhibitor: inactive; Platelet DG rel: 14; TRPC6 act: inactive; TRPC4 PAM: inactive; TRPC4 block: inactive

How did CCC/C(O)=N\S(=O)(=O)c1ccc(N=NN(C)C)cc1 do in these assays?
TRPC4 act: inactive; TRPC6 inhibitor: inactive; Platelet DG rel: 0; TRPC6 act: inactive; TRPC4 PAM: inactive; TRPC4 block: inactive

Results for Cc1cc(C)n2nc(C(=O)N/N=C/c3ccccc3Cl)nc2n1 ?
TRPC4 act: inactive; TRPC6 inhibitor: inactive; Platelet DG rel: 3; TRPC6 act: inactive; TRPC4 PAM: inactive; TRPC4 block: inactive

What do the screens show for `CC(C)c1ccc(-c2cc(C(=O)NN3CCN(C)CC3)c3ccccc3n2)cc1`?
TRPC4 act: inactive; TRPC6 inhibitor: inactive; Platelet DG rel: 54*; TRPC6 act: inactive; TRPC4 PAM: inactive; TRPC4 block: inactive

What do the screens show for `N#Cc1cccc(NC(=O)Cn2c3[n+](c4ccc(C(F)(F)F)cc42)CCCCC3)c1`?
TRPC4 act: inactive; TRPC6 inhibitor: inactive; Platelet DG rel: -4; TRPC6 act: inactive; TRPC4 PAM: inactive; TRPC4 block: inactive

What do the screens show for `O=C(NCCc1ccccn1)C(F)(F)C(F)(F)C(F)(F)C(F)(F)C(F)(F)C(F)F`?
TRPC4 act: 128*; TRPC6 inhibitor: inactive; Platelet DG rel: inconclusive; TRPC6 act: inactive; TRPC4 PAM: inactive; TRPC4 block: inactive

Results for Cn1c(=O)[nH]c(=O)c2c1nc(N1CCCCC1)n2CCSc1nc2ccccc2o1 ?
TRPC4 act: inactive; TRPC6 inhibitor: inactive; Platelet DG rel: -5; TRPC6 act: inactive; TRPC4 PAM: inactive; TRPC4 block: inactive

Results for C=CC#CC[N+]1(CC#Cc2ccccc2)CCOCC1 ?
TRPC4 act: inactive; TRPC6 inhibitor: inactive; Platelet DG rel: -5; TRPC6 act: inactive; TRPC4 PAM: inactive; TRPC4 block: inactive

Results for CC(C)c1nc(SCC(=O)Nc2cccc(C(F)(F)F)c2)c2c(=O)n(C)c(=O)n(C)c2n1 ?
TRPC4 act: inactive; TRPC6 inhibitor: inactive; Platelet DG rel: 0; TRPC6 act: inactive; TRPC4 PAM: 12*; TRPC4 block: inactive

Results for CCCNC(=O)N1CCC(c2nc3ccccc3s2)CC1 ?
TRPC4 act: inactive; TRPC6 inhibitor: inactive; Platelet DG rel: -1; TRPC6 act: inactive; TRPC4 PAM: inactive; TRPC4 block: inactive

What do the screens show for `CCOC(=O)C1(Cc2cccc(OC)c2)CCN(Cc2cccc(O)c2)CC1`?
TRPC4 act: inactive; TRPC6 inhibitor: inactive; Platelet DG rel: 1; TRPC6 act: inactive; TRPC4 PAM: inactive; TRPC4 block: -8*

What do the screens show for `COc1cc(NC(=O)CCN2CCN(CCO)CC2)cc(OC)c1`?
TRPC4 act: 45*; TRPC6 inhibitor: inactive; Platelet DG rel: -4; TRPC6 act: inactive; TRPC4 PAM: inactive; TRPC4 block: inactive
